Bioassay records as filed in PubChem.
Efa HMGR inh: E. faecalis class II HMG-CoA reductase inhibition; purified E. faecalis HMGR, NADPH absorbance 340 nm kinetic; inhibition, % at 10 µM; 190,000 tested, 0.41% active; AID 1066;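 active = inhibition above a set limit, the median over all tested compounds plus 3 SD, cut at about 9.5% in these data; inconclusive = no clear call, values can overlap the other calls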;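 also: enzyme runs in reverse so mevalonate oxidation gives rising NADPH absorbance; 0% = complete reaction with DMSO and 100% = background rate lacking mevalonate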
RanGTP-Imp inh: disruptors of Ran-importin-beta complex formation – biochemical, FRET, CFP-Ran, YFP-importin-beta, homogeneous, primary screen; AID 2216; 300,000 tested, 1.1% active; cell-free CFP-Ran/YFP-importin-beta FRET ratio; inhibition, % (no concentration beside the values);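 active = more than half of the replicate wells show a fall in the fluorescence ratio signal beyond about 16%, limit read from the data, passing the limit was not always enough; inconclusive = exactly half of the replicate wells pass the set limit; inactive = fewer than half of replicates pass the limit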;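 also: 0% = DMSO wells and 100% = Ran loaded with GDP instead of GTP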
Wee1 stabilizer: inhibitors of human Wee1 degradation | P30291 | HeLa Luc-Wee1K328M stability, luciferase luminescence; 100% = proteasome inhibitor MG132 effect | reporter increase, % at 5 µM | 220,000 tested, 1.2% active | AID 1321;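 active = activation above the mean of all tested compounds plus 3 SD, set per screening run, cut at about 8.8% in these data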;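 also: cells exposed to compound for 20 h before luminescence read; 0% = DMSO alone and 100% = MG132 at 30 µM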
Runt-SMMHC FRET: blocks binding of human RUNX1 Runt domain to CBFb-SMMHC. Cerulean-Runt/Venus-CBFb-SMMHC FRET ratio 530/480, 1 h. AID 1434. 220,000 tested, 0.74% active. inhibition, % at 20 µM;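 active = mean inhibition across duplicate retests at 20 µM reaching about 50%, limit read from the data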;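 also: 0% = DMSO wells and 100% = wells with excess untagged CBFb-SMMHC; inhibitors lower the FRET ratio by blocking Runt binding to CBFb-SMMHC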
Target sequence (Q01196 whole entry, looked up, the tested form may be a part): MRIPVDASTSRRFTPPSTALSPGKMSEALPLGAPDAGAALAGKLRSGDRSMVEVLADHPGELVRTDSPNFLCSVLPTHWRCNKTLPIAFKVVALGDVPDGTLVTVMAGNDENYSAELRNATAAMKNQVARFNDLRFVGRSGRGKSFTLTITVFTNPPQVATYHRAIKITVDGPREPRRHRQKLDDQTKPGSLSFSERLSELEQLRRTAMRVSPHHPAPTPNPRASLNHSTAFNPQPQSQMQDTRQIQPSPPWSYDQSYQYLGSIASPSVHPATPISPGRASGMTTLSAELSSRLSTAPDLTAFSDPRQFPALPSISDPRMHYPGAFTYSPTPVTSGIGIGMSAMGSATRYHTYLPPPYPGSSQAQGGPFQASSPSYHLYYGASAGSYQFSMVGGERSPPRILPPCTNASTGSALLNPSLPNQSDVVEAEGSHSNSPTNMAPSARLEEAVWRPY
Target sequence (Q13951 whole entry, looked up, the tested form may be a part): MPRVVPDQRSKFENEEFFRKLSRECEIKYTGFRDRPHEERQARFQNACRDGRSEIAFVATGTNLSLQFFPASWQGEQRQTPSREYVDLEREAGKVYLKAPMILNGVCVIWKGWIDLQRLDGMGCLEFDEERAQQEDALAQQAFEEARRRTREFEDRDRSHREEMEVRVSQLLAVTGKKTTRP
Runt-CBFb FRET: blocks binding of human RUNX1 Runt domain to CBFb; Q01196+Q13951; Cerulean-Runt/Venus-CBFb FRET ratio 530/480, 1 h; inhibition, % at 20 µM; 220,000 tested, 0.46% active;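 active = inhibition over about 50% at 20 µM in the single-dose screen, limit read from the data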;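 also: 0% = DMSO wells and 100% = excess unlabeled CBFb competitor control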
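Assay system: Cerulean-Runt domain / Medium: Tris 50 mM pH 7.5, KCl, K2SO4, 0.01% BSA / Timing: protein complex preformed 1 h, compound exposure 1 h, room temperature, dark / Measured by: FRET, excitation 422 nm, emission at 530 and 480 nm / Evaluation: loss of energy transfer signal / Control set: 5 µM unlabeled CBFb as full-inhibition high control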
PHOSPHO1 inh: inhibitors of human PHOSPHO1 phosphatase. Q8TCT1. recombinant PHOSPHO1, absorbance phosphatase assay. inhibition, % at 13.3 µM. 290,000 tested, 1.1% active; in the data active = inhibition above about 60%
YIC FRET counter: counter-screen YIC FRET for RanGTP-importin-beta inhibitors; IC50, µM; shares compounds with RanGTP-Imp inh; Purified YIC probe, intramolecular FRET ratio YFP/CFP; 1,000 tested, 40% active;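 active = fitted half-maximal inhibitory concentration no more than tenfold above the top dose tested; inconclusive = flat fit with 30 to 70% activity, or poor fit; inactive = half-maximal concentration beyond tenfold above the top dose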
* hit, by the source's call; ? = inconclusive; nt = no result shown. This is a sample that favours compounds with a hit; in the whole collection about 3.4% have one here.

SMILES | Efa HMGR inh | RanGTP-Imp inh | Wee1 stabilizer | Runt-SMMHC FRET | Runt-CBFb FRET | PHOSPHO1 inh | YIC FRET counter
C/C=C/Cn1c(N2CCCCCC2)nc2c1c(=O)[nH]c(=O)n2C | -3 | -6 | 1 | -2 | 1 | -10 | nt
O=C(Cc1ccccc1C(=O)O)Nc1cccc2ccccc12 | nt | 21* | nt | nt | nt | 10 | >50
CC1CC1c1ccc(/C=C(\C#N)C(=O)Nc2ccc(Cl)cc2)o1 (centres undefined) | -3 | 16* | 3 | 2 | 0 | -17 | >50
CCOC(=O)C1=C(C)N(c2ccccc2)C(=O)/C1=C\c1ccco1 | 3 | ? | 1 | -10 | -2 | -2 | nt
O=S(=O)(Cc1ccc(Cl)cc1)Nc1ccc2c(c1)OCO2 | 2 | 19* | 2 | 28 | -1 | 11 | >50
CCCCCCN1CC(=O)N2[C@@H](Cc3c([nH]c4ccccc34)C2(C)C)C1=O | nt | 2 | nt | nt | nt | 33 | nt
O=C(O)Cn1cc(/C=C2\SC(=O)N(c3ccccc3)C2=O)c2ccccc21 | 0 | 24* | -2 | 29 | 14 | 13 | 39*
Cc1[nH]n(-c2ccccc2)c(=O)c1C=Nc1ccc(S(=O)(=O)N=C(N)N)cc1 | nt | -1 | -3 | -3 | -1 | 32 | nt
CSc1nc2ccc(NC(=O)c3c(-c4ccccc4)noc3C)cc2s1 | nt | 2 | -3 | 1 | 3 | 36 | nt
COc1ccc(CNC(=O)CCS(=O)(=O)Cc2cccc(Cl)c2)c(OC)c1 | -3 | -1 | 2 | -1 | 0 | 2 | nt
COC(=O)c1cc2c(s1)-c1cc(F)ccc1OC2 | nt | 6 | -2 | 19 | 9 | 47 | nt
CCN(CC)C(=O)Oc1ccc2c(c1)O/C(=C\c1ccco1)C2=O | nt | 18* | nt | nt | nt | 47 | 8.2*
CCOC(=O)C1=C(N)OC2=C(C(=O)CCC2)C1c1sccc1C (centres undefined) | -1 | 23* | -2 | -3 | -2 | 0 | >50
O=C(CSc1ncn[nH]1)NCc1ccc(Cl)cc1 | nt | 6 | nt | nt | nt | 35 | nt
CCN(CC)CCCNC(=S)N(Cc1cccs1)Cc1cc2cc3c(cc2[nH]c1=O)OCCO3 | -1 | 22* | -1 | 0 | -2 | 37 | >50
C=CCn1c(SCC(=O)Nc2sccc2C(N)=O)nc2ccccc2c1=O | 1 | 19* | -1 | 0 | -1 | 16 | >50
O=[N+]([O-])c1cccc(S(=O)(=O)N2CCN(S(=O)(=O)N3CCCCCC3)CC2)c1 | nt | 0 | nt | nt | nt | 39 | nt
Oc1cccc(/C=N/Nc2cc(N3CCCC3)nc(N3CCCC3)n2)c1 | -1 | 21* | 2 | 5 | 2 | 6 | >50
CCc1ccccc1N(CC(=O)NCc1ccco1)C(=O)CCC(=O)Nc1nccs1 | nt | 22* | nt | nt | nt | 15 | >50
O=C(NCCOc1ccccc1)c1cc(S(=O)(=O)N2CCOCC2)ccc1F | nt | -1 | nt | nt | nt | 42 | nt
O=C(Cn1nc(-c2ccccc2)c2ccccc2c1=O)NCCO | nt | -1 | nt | nt | nt | 16 | nt
CC1(C)CNC(=O)C=C(c2ccccc2)C1 | -5 | 23* | -1 | 2 | 0 | 8 | >50
Cc1cc(C(=O)CN2C(=O)c3ccccc3C2=O)c(C)n1Cc1cccs1 | -8 | -2 | 2 | -6 | 3 | -6 | nt
Nc1nc(CSc2nnnn2-c2ccc(Cl)cc2)nc(N2CCOCC2)n1 | -8 | 20* | -1 | -4 | -4 | 46 | >50
O=C(CSc1nc2ccccc2c(=O)n1-c1ccc(F)c(Cl)c1)Nc1cccc(S(=O)(=O)N2CCOCC2)c1 | 0 | 9 | 3 | 1 | -1 | 1 | nt
Cc1cc(OCC(=O)NCCc2ccc(S(N)(=O)=O)cc2)c2c(C)cc(=O)oc2c1 | nt | -2 | nt | nt | nt | 12 | nt
O=C(NC1CCN(C(=S)Nc2ccccc2Cl)CC1)C1CCCCC1 | nt | 2 | nt | nt | nt | 51 | nt
CCCOC(=O)CSC1=C(C#N)C(c2ccccc2OCC)C(C#N)C(=O)N1 (centres undefined) | -4 | 21* | -2 | 4 | 2 | 75* | >50
